From ChEMBL document CHEMBL1131010, “Inhibition of human neutrophil elastase. 4. Design, synthesis, X-ray crystallographic analysis, and structure-activity relationships for a series of P2-modified, orally active peptidyl pentafluoroethyl ketones” (J Med Chem, 1998)

What was measured:
Assay type in all cases: functional, Cricetulus griseus
Cricetinae gen. sp. [1] = test: In vivo HNE inhibitory activity of lung hemorrhage in 6-8 hamsters; parameters: concentration or dose not given beside the values
Method in brief: (§1)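 Hamsters dosed orally at 1, 1.5, 2 or 4 h before intratracheal instillation of HNE (25 µg). Animals were killed 1 h after HNE and lungs lavaged with saline. BAL hemoglobin was read spectrophotometrically at 536-546 nm. % inhibition of hemorrhage is relative to vehicle-treated animals, given as mean ± SEM of 6-8 hamsters, with p < 0.05 as significance.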

Cricetinae gen. sp. [2] = test: In vivo percent inhibition of lung hemorrhage in 6-8 hamsters administration of 25 mg/kg 1 hour before intratracheal instillation of HNE (25 ug); method in brief: as §1
Cricetinae gen. sp. [3] = test: In vivo percent inhibition of lung hemorrhage in 6-8 hamsters administration of 25 mg/kg 2 hours before intratracheal instillation of HNE (25 ug); method in brief: as §1
Cricetinae gen. sp. [4] = test: In vivo percent inhibition of lung hemorrhage in 6-8 hamsters administration of 25 mg/kg 2 hr before intratracheal instillation of HNE (25 ug); method in brief: as §1
Cricetinae gen. sp. [5] = test: In vivo percent inhibition of lung hemorrhage in 6-8 hamsters administration of 25 mg/kg 4 hr before intratracheal instillation of HNE (25 ug); method in brief: as §1
Cricetinae gen. sp. [6] = test: In vivo percent inhibition of lung hemorrhage in 6-8 hamsters administration of 25 mg/kg 1 hr before intratracheal instillation of HNE (25 ug); method in brief: as §1
Cricetinae gen. sp. [7] = test: In vivo percent inhibition of lung hemorrhage in 6-8 hamsters after administration of 25 mg/kg 1 hr before intratracheal instillation of HNE (25 ug); method in brief: as §1

Compound	Inhibition (Cricetinae gen. sp. [1])	further results
CC(C)C(NC(=O)C1CC(O)CN1C(=O)[C@@H](NC(=O)c1ccc(C(=O)N2CCOCC2)cc1)C(C)C)C(=O)C(F)(F)C(F)(F)F (stereo not given in full)	0%	
CC(C)C(NC(=O)[C@@H]1CSCN1C(=O)[C@@H](NC(=O)c1ccc(C(=O)N2CCOCC2)cc1)C(C)C)C(=O)C(F)(F)C(F)(F)F (stereo not given in full)	0%	
CC(C)C(NC(=O)[C@H]1CC(OCc2ccccc2)CN1C(=O)[C@@H](NC(=O)c1ccc(C(=O)N2CCOCC2)cc1)C(C)C)C(=O)C(F)(F)C(F)(F)F (stereo not given in full)	7%	
CC(C)C(NC(=O)[C@@H]1CCCN1C(=O)[C@@H](NC(=O)c1ccc(C(=O)N2CCOCC2)cc1)C(C)C)C(=O)C(F)(F)C(F)(F)F (stereo not given in full)	74%	
CC(C)C(NC(=O)[C@@H]1CCCN1C(=O)[C@@H](NC(=O)c1ccc(C(=O)N2CCOCC2)cc1)C(C)C)C(=O)C(F)(F)C(F)(F)C(F)(F)F (stereo not given in full)	47%	inhibition in vivo at 25 mg/kg (Cricetinae gen. sp. [2]): 30%; inhibition in vivo at 25 mg/kg (Cricetinae gen. sp. [3]): 25%
CC(=O)OC1CC(C(=O)NC(C(=O)C(F)(F)C(F)(F)F)C(C)C)N(C(=O)[C@@H](NC(=O)c2ccc(C(=O)N3CCOCC3)cc2)C(C)C)C1 (stereo not given in full)	0%	inhibition in vivo at 25 mg/kg (Cricetinae gen. sp. [4]): 0%; inhibition in vivo at 25 mg/kg (Cricetinae gen. sp. [5]): 0%
CC(C)C(NC(=O)C1CCCCN1C(=O)[C@@H](NC(=O)c1ccc(C(=O)N2CCOCC2)cc1)C(C)C)C(=O)C(F)(F)C(F)(F)F (stereo not given in full)	54%	inhibition in vivo at 25 mg/kg (Cricetinae gen. sp. [6]): 43%; inhibition in vivo at 25 mg/kg (Cricetinae gen. sp. [4]): 39%
CC(C)C(NC(=O)[C@H]1CCN1C(=O)[C@@H](NC(=O)c1ccc(C(=O)N2CCOCC2)cc1)C(C)C)C(=O)C(F)(F)C(F)(F)F (stereo not given in full)	79%	inhibition in vivo at 25 mg/kg (Cricetinae gen. sp. [7]): 57%
